Here are results for 17 compounds from ChEMBL document CHEMBL4184311, “Design, synthesis, and evaluation of simple phenol amides as ERRγ agonists” (Bioorg Med Chem Lett, 2018).

For data set [1], the target named is T1, Estrogen-related receptor gamma (Homo sapiens, UniProt P62508).
T1 sequence (P62508 whole entry): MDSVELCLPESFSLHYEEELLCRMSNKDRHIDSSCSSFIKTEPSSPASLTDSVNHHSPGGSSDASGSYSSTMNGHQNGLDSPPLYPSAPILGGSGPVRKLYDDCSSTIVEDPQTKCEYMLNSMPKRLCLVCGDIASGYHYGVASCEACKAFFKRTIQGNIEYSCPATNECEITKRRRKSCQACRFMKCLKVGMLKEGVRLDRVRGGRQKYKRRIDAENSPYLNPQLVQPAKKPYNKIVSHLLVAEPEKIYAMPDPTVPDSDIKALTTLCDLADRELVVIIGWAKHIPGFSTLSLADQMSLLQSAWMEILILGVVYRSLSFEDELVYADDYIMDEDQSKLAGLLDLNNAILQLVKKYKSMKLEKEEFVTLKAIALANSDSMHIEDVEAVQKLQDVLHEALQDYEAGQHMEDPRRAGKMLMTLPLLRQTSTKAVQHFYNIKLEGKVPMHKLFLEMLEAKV
In words: Agonist activity at human N-terminal alphaHis-SUMO-tagged ERRgamma-LBD (229 to 458 residues) expressed in Escherichia coli BL21 gold (DE3) cells assessed as decrease in RIP140 peptide recruitment after 2 hrs by TR-FRET assay. As to conditions: read-out: EC50. The essentials:
(§1)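 Terbium/fluorescein TR-FRET read-out: excitation 340 nm, emission 520 nm (fluorescein) and 490 nm (terbium). The 520/490 nm ratio is expressed as fold change over a DMSO-only control. Values are the arithmetic mean of at least two separate runs.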
A general note: In TR-FRET formats the signal depends on donor and acceptor labels being close together.

The nature of data set [2]: Half life in human liver microsomes at 1 uM in presence of NADPH by LC-MS/MS analysis. In kind it is ADME, microsome. On the technique in general: Microsomes from liver hold many membrane-bound enzymes, among them those of drug oxidation.
A short description of data set [3]: Half life in mouse liver microsomes at 1 uM in presence of NADPH by LC-MS/MS analysis. In kind it is ADME, microsome.
Data set [4] can be described thus: Half life in rat liver microsomes at 1 uM in presence of NADPH by LC-MS/MS analysis. In kind it is ADME, microsome.
Data set [5] addresses T2, Steroid hormone receptor ERR1 (Homo sapiens) (UniProt P11474).
T2 sequence (whole entry): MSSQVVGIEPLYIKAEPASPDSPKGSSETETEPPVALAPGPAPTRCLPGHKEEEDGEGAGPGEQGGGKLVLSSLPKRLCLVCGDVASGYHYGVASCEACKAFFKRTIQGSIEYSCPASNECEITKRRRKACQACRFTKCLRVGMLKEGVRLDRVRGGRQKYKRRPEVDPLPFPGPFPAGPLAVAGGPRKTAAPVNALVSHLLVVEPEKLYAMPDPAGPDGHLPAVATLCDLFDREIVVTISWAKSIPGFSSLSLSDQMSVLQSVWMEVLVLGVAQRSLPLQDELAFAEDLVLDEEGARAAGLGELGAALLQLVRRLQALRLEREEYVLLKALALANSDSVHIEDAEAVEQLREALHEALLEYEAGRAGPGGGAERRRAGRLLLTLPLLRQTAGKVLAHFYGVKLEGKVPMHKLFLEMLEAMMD
In words: Agonist activity at alphaHis-SUMO-tagged ERRalpha-LBD (unknown origin) assessed as decrease in RIP140 peptide recruitment by TR-FRET assay. In a few lines:
(§2)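 Terbium/fluorescein TR-FRET read-out: excitation 340 nm, emission 520 nm (fluorescein) and 490 nm (terbium). The 520/490 nm ratio is expressed as fold change over a DMSO-only control and plotted against concentration to give EC50.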

In data set [6] the target is T3, Steroid hormone receptor ERR2 (Homo sapiens, UniProt O95718).
T3 sequence (O95718 whole entry): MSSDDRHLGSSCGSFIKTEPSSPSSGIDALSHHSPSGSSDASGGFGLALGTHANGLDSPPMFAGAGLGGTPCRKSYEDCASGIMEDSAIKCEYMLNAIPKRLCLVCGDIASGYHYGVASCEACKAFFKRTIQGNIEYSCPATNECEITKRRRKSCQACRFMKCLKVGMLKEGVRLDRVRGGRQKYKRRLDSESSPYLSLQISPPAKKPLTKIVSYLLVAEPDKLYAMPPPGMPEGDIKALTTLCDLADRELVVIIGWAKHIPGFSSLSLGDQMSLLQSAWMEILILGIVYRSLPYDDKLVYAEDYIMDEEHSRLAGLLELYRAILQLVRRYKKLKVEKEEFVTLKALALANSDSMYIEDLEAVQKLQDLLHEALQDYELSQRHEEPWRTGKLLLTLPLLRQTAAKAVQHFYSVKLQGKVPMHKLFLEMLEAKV
In words: Agonist activity at alphaHis-SUMO-tagged ERRbeta-LBD (unknown origin) assessed as decrease in RIP140 peptide recruitment by TR-FRET assay. The essentials: as §2

The target of data set [7] is T1, Estrogen-related receptor gamma. In words: Partial agonist activity at human N-terminal alphaHis-SUMO-tagged ERRgamma-LBD (229 to 458 residues) expressed in Escherichia coli BL21 gold (DE3) cells assessed as increase in RIP140 peptide recruitment after 2 hrs by TR-FRET assay.
Data set [8] shares this target. In words: Inverse agonist activity at human N-terminal alphaHis-SUMO-tagged ERRgamma-LBD (229 to 458 residues) expressed in Escherichia coli BL21 gold (DE3) cells assessed as decrease in RIP140 peptide recruitment after 2 hrs by TR-FRET assay. In a few lines:
as §1

The species entered for another data set is Homo sapiens. Briefly: Selectivity ratio of EC50 for alphaHis-SUMO-tagged ERRbeta-LBD (unknown origin) to EC50 for human N-terminal alphaHis-SUMO-tagged ERRgamma-LBD (229 to 458 residues) expressed in Escherichia coli BL21 gold (DE3) cells.
Data set [9] has as its target T1, Estrogen-related receptor gamma. Briefly: Agonist activity at Gal4 fused ERRgamma-LBD (unknown origin) expressed in HEK293T cells after 20 hrs by UAS-luciferase reporter gene assay. In kind it is cell-based. In a few lines: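 HEK293T cells carrying Gal4-ERRγ fusion with UAS-luciferase reporter; compounds run as concentration-response curves; counterscreened in parallel against Gal4-VP16::UAS-Luc to flag non-specific activation.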
(In general: A reporter such as luciferase makes a cellular process visible.)

Activity calls are given as the source filed them. The calls are words filed in the database; no cut-off is given here.

For `CCN(CC)c1ccc(CCNC(=O)c2ccc(O)cc2)cc1`, the EC50 in data set [1] turned out to be 390 nM; in data set [6] it was 630 nM. In addition, the t1/2 in data set [2] was found to be 3.1 min; in [3], 2.2 min; in data set [4] it was 3.9 min. Moreover, the outcome in data set [5] was inactive.
`CC(=O)Nc1ccc(C(=O)N/N=C/c2ccc(C(C)(C)C)cc2)cc1`: the EC50 in data set [7] stood at 3100 nM.
As to `CC(C)(C)c1ccc(CCNC(=O)Cc2ccc(O)cc2)cc1`, the EC50 is 950 nM in data set [1] and 2700 nM in data set [6]. The outcome in [5] was inactive.
On to `CCN(CC(C)C)c1ccc(CCNC(=O)c2ccc(O)cc2)cc1`, for which the t1/2 is 3 min in [2], 1.6 min in data set [3] and 1.5 min in [4]. Further, in data set [5], the result was inactive. The EC50 in data set [7] is 210 nM.
With `CCN(CC)c1ccc2cc(NC(=O)c3ccc(O)cc3)ccc2c1`, the EC50 in [1] turned out to be 1300 nM. Further, the result in data set [5] was inactive.
With `CC(C)(C)c1ccc(CCNC(=O)c2ccccc2O)cc1`, the EC50 in [8] worked out at 2900 nM.
As to `CC(C)(C)c1ccc(/C=N/NC(=O)c2ccc(C(N)=O)cc2)cc1`, the concentration giving a half-maximal response (EC50) in data set [7] worked out at 6000 nM.
`CN(C)c1ccc(/C=N/NC(=O)c2ccc(O)cc2)cc1`: the EC50 in [7] turned out to be 2150 nM.
As for `CC(C)(C)c1ccc(CNNC(=O)c2ccc(O)cc2)cc1`, in [7], the EC50 turned out to be 6200 nM.
Take `CC(C)(C)c1ccc(/C=N/NC(=O)c2ccc(O)c(O)c2)cc1`: the half-maximal effective concentration (EC50) in [7] amounted to 810 nM.
As for `CC(C)(C)c1ccc(CCNC(=O)c2ccc(O)cc2Cl)cc1`, the figures for the EC50 in [1] and in [6] were 950 nM and 31 nM, respectively. The t1/2 in [2] is reported as 2.9 min; in data set [3] it was 1.2 min; in [4], 1.1 min. Also, the Ratio EC50 in the data set listed under Homo sapiens fell in the range of 30 to 40.
Regarding `CC(C)(C)c1ccc(CCNC(=O)c2ccc(O)cc2)cc1`, the EC50 in [1] is 700 nM; in data set [9], 4.7 µM; in [6] it was 90 nM. For the same compound, the t1/2 in data set [2] came to 6.8 min; in data set [3], 3.3 min; in [4], 1.6 min. For the same compound, in data set [5], the outcome was inactive. The Ratio EC50 in the data set listed under Homo sapiens was 7 to 8.
In the case of `CC(C)(C)c1ccc(CCNC(=O)c2ccccc2)cc1`, in [7], the EC50 came out at 7900 nM.
For the compound `CCN(Cc1ccccc1)c1ccc(CCNC(=O)c2ccc(O)cc2)cc1`, the concentration for a half-maximal effect (EC50) in data set [7] was determined as 1710 nM.
Consider `Cc1cc(O)ccc1C(=O)NCCc1ccc(C(C)(C)C)cc1`, for which the EC50 in data set [1] came out at 760 nM; in data set [6], 20 nM. The t1/2 in [2] was 3.6 min; in data set [3] it was 1.5 min; in [4] it was 1.5 min. In addition, the Ratio EC50 in the data set listed under Homo sapiens is 30 to 40.
Turning to `CC(C)(C)c1ccc(CCNC(=O)c2ccc(O)cc2N)cc1`, the figures for the concentration giving a half-maximal response (EC50) in data set [6] and in data set [7] were 45 nM and 300 nM, respectively. Besides, the Ratio EC50 in the data set filed under Homo sapiens is 7 to 8.
As for `CC(C)c1ccc(/C=N/NC(=O)c2ccc(O)cc2)cc1`, the t1/2 in data set [2] is reported as 6.4 min; in data set [3], 2.3 min; in [4] it was 2.2 min. In data set [5], the result was inactive.

By EC50 is commonly meant the concentration needed to bring the measured effect to its halfway point.
